Active and inactive are the calls of the source. The rule behind the calls is not given here.
Key:
[1] = Cell cycle arrest in human NB1 hTERT cells assessed as G2/M phase accumulation at 1 uM after 48 hrs by propidium iodide staining based flow cytometry (reference value: 27.2%); type: functional
[2] = Cell cycle arrest in human NB1 hTERT cells assessed as G2/M phase accumulation at 1 uM after 72 hrs by propidium iodide staining based flow cytometry (reference value: 23.9%); type: functional
[3] = Cell cycle arrest in human NB-1 cells assessed as S phase accumulation at 1 uM after 48 hrs by propidium iodide staining based flow cytometry (reference value: 1.7%); conditions: nb1, 48 h
MCF7 = experiment: Disruption of beta-tubulin network in human MCF7 cells assessed as induction of micronucleated cells at 1 uM after 24 hrs by DAPI staining based immunofluorescence microscopic analysis; type: cell-based
Outline: (§1)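 Cells seeded on glass coverslips (1 x 10^5/well), treated 24 h, fixed in 4% paraformaldehyde 15 min, permeabilized with 0.5% Triton X-100, blocked in 5% BSA/PBS, stained overnight at 4 °C with anti-β-tubulin (1:200) then fluorescent secondary antibody; nuclei counterstained with DAPI; microtubule organization and nuclear morphology examined by fluorescence microscopy.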

[4] = Cell cycle arrest in human SH-SY5Y cells assessed as subG1 phase accumulation at 1 uM after 24 hrs by propidium iodide staining based flow cytometry relative to DMSO control; type: functional
A549 [5] = experiment: Increase in p53 expression in human A549 cells at 1 uM after 24 hrs by immunoblot method relative to control; type: functional
Outline: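 After 24 h treatment at 1 μM, cells lysed in Tris pH 8/NaCl/glycerol/NP-40/EDTA buffer with protease inhibitors. Equal lysate amounts run on 10% SDS gels, blotted to nitrocellulose, probed for p53 with GAPDH as loading control, detected by enhanced chemiluminescence. Bands quantified by densitometry against GAPDH and compared with untreated cells; three independent experiments.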

[6] = Disruption of beta-tubulin network in human MCF7 cells assessed as uneven distribution around nuclei at 1 uM after 24 hrs by DAPI staining based immunofluorescence microscopic analysis; type: cell-based; outline: as §1
A549 [7] = experiment: Induction of apoptosis in human A549 cells assessed as early apoptotic cells at 5 uM after 72 hrs by Annexin-V FITC/propidium iodide staining based flow cytometry (reference value: 1.3%); type: functional
[8] = Induction of apoptosis in human NB1 hTERT cells assessed as necrotic cells at 5 uM after 72 hrs by Annexin-V FITC/propidium iodide staining based flow cytometry (reference value: 1.6%); type: functional
[9] = Cell cycle arrest in human SH-SY5Y cells assessed as G2/M phase accumulation at 1 uM after 24 hrs by propidium iodide staining based flow cytometry (reference value: 26.2 +/- 1.27%); type: functional
[10] = Induction of apoptosis in human NB-1 cells assessed as early apoptotic cells at 5 uM after 72 hrs by Annexin-V FITC/propidium iodide staining based flow cytometry (reference value: 3.2%); type: cell-based; conditions: nb1, 72 h
[11] = Cell cycle arrest in human SH-SY5Y cells assessed as G1 phase accumulation at 1 uM after 24 hrs by propidium iodide staining based flow cytometry (reference value: 59.6 +/- 1.94%); type: functional
[12] = Induction of apoptosis in human NB1 hTERT cells assessed as live cells at 5 uM after 72 hrs by Annexin-V FITC/propidium iodide staining based flow cytometry (reference value: 93.2%); type: functional
[13] = Cell cycle arrest in human NB-1 cells assessed as G1 phase accumulation at 1 uM after 72 hrs by propidium iodide staining based flow cytometry (reference value: 81.7%); conditions: nb1, 72 h
[14] = Antiproliferative activity against human NB-1 cells after 72 hrs by XTT assay; type: cell-based; conditions: NB1, 72 h
Outline: (§2)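 Cells plated at 1500–2000 per well by doubling time, treated after 24 h with a concentration series in six triplicate wells, and incubated 72 h without a medium change. XTT reagent was then added for 4 h at 37 °C and absorbance read at 490 nm. IC50 is the concentration halving absorbance versus untreated cells. Experiments run in triplicate.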

A549 [15] = experiment: Induction of apoptosis in human A549 cells assessed as necrotic cells at 5 uM after 72 hrs by Annexin-V FITC/propidium iodide staining based flow cytometry (reference value: 1.6%); type: functional
HeLa [16] = experiment: Induction of apoptosis in human HeLa cells assessed as late apoptotic cells at 5 uM after 48 hrs by Annexin-V FITC/propidium iodide staining based flow cytometry (reference value: 4.9%); type: functional
[17] = Cell cycle arrest in human NB1 hTERT cells assessed as G2/M phase accumulation at 1 uM after 24 hrs by propidium iodide staining based flow cytometry (reference value: 35.7%); type: functional
[18] = Cell cycle arrest in human Kelly cells assessed as G1 phase accumulation at 1 uM after 24 hrs by propidium iodide staining based flow cytometry (reference value: 65.9 +/- 1.87%); type: functional
[19] = Cell cycle arrest in human MCF7 cells assessed as G1 phase accumulation at 1 uM treated for 24 hrs followed by compound washout measured after 24 hrs by propidium iodide staining based flow cytometry (reference value: 61.4%); type: functional
[20] = Cell cycle arrest in human A549 cells assessed as S phase accumulation at 1 uM after 24 hrs by propidium iodide staining based flow cytometry (reference value: 7.6 +/- 0.63%); type: functional
[21] = Cell cycle arrest in human NCI-H1299 cells assessed as G1 phase accumulation at 1 uM after 24 hrs by propidium iodide staining based flow cytometry (reference value: 61.2 +/- 1.69%); type: functional
[22] = Cell cycle arrest in human T98G cells assessed as subG1 phase accumulation at 1 uM after 24 hrs by propidium iodide staining based flow cytometry relative to DMSO control; type: functional
[23] = Cell cycle arrest in human LAN1 cells assessed as S phase accumulation at 1 uM after 24 hrs by propidium iodide staining based flow cytometry (reference value: 23.5 +/- 1.32%); type: functional
[24] = Antiproliferative activity against human HeLa cells after 72 hrs by XTT assay; type: functional, cell-based; outline: as §2
[25] = Cell cycle arrest in human LAN1 cells assessed as G1 phase accumulation at 1 uM after 24 hrs by propidium iodide staining based flow cytometry (reference value: 60.3 +/- 1.82%); type: functional
[26] = Cell cycle arrest in human MCF7 cells assessed as G2/M phase accumulation at 1 uM after 144 hrs by propidium iodide staining based flow cytometry (reference value: 16.3%); type: functional
HeLa [27] = experiment: Induction of apoptosis in human HeLa cells assessed as necrotic cells at 5 uM after 48 hrs by Annexin-V FITC/propidium iodide staining based flow cytometry (reference value: 2.3%); type: functional
[28] = Cell cycle arrest in human NB1 hTERT cells assessed as sub G1 phase accumulation at 1 uM after 72 hrs by propidium iodide staining based flow cytometry relative to control; type: functional
[29] = Induction of apoptosis in human NB-1 cells assessed as necrotic cells at 5 uM after 72 hrs by Annexin-V FITC/propidium iodide staining based flow cytometry (reference value: 0.2%); type: cell-based; conditions: nb1, 72 h
[30] = Cell cycle arrest in human Kelly cells assessed as subG1 phase accumulation at 1 uM after 24 hrs by propidium iodide staining based flow cytometry relative to DMSO control; type: functional

## Cc1[nH]c2c(c1-c1nnc(-c3ccccc3)o1)Cc1ccccc1-2
[1]
  Activity: 23.1%
[2]
  Activity: 20.8%
[3]
  Activity: 2.4%
MCF7
  Activity: Active
[4]
  Activity: 15.7%
A549 [5]
  fold change (FC): 2 - 3
[6]
  Activity: Active
A549 [7]
  Activity: 11%
[8]
  Activity: 2.1%
[9]
  Activity: 43.9%
[10]
  Activity: 4.2%
[11]
  Activity: 24.8%
[12]
  Activity: 81%
[13]
  Activity: 77.6%
[14]
  IC50: 1.3 µM
A549 [15]
  Activity: 4.6%
HeLa [16]
  Activity: 85.1%
[17]
  Activity: 28.9%
[18]
  Activity: 34.3%
[19]
  Activity: 56.8%
[20]
  Activity: 9.5%
[21]
  Activity: 17.8%
[22]
  Activity: 16.8%
[23]
  Activity: 5.6%
[24]
  IC50: 0.05 µM
[25]
  Activity: 11.8%
[26]
  Activity: 79.9%
HeLa [27]
  Activity: 4.3%
[28]
  Activity: 25.3%
[29]
  Activity: 0.8%
[30]
  Activity: 13.4%

— ChEMBL document CHEMBL3877293, “Synthesis and Antineoplastic Evaluation of Novel Unsymmetrical 1,3,4-Oxadiazoles” (J Med Chem, 2016)
